# Bioassay records (PubChem)
# Shown are actives, neighbours in structure and some others; about 0.95% of the full set was active somewhere.
# UBC9 SUMO inh – inhibitors of human SUMOylation (UBC9) | HTRF SUMOylation assay, SAE1/SAE2 + UBC9, in vitro | inhibition, % at 35 µM | actives 0.36% (n = 290,000) | AID 2006; in the data active = inhibition above about 50%, passing the limit was not always enough
# p97 ATPase inh – blocks human p97 ATPase activity; inhibition, % at 8 µM; recombinant p97 ATPase, Kinase-Glo ATP luminescence, 3 h; actives 0.42% (n = 220,000); in the data active = inhibition above about 15%;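 also: 0% = DMSO vehicle and 100% = wells lacking enzyme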
# HKDC1 inh – inhibitors of human hexokinase HKDC1; Q2TB90; recombinant HKDC1, G6PDH/diaphorase resazurin coupled fluorescence; inhibition, % at 20 µM; actives 0.16% (n = 340,000); AID 493160;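 active = inhibition above about 35% when tested at 20 µM, limit read from the data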;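 also: plate controls were DMSO wells with enzyme for no effect and DMSO wells lacking enzyme for full effect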
# Target sequence (Q2TB90 whole entry, looked up): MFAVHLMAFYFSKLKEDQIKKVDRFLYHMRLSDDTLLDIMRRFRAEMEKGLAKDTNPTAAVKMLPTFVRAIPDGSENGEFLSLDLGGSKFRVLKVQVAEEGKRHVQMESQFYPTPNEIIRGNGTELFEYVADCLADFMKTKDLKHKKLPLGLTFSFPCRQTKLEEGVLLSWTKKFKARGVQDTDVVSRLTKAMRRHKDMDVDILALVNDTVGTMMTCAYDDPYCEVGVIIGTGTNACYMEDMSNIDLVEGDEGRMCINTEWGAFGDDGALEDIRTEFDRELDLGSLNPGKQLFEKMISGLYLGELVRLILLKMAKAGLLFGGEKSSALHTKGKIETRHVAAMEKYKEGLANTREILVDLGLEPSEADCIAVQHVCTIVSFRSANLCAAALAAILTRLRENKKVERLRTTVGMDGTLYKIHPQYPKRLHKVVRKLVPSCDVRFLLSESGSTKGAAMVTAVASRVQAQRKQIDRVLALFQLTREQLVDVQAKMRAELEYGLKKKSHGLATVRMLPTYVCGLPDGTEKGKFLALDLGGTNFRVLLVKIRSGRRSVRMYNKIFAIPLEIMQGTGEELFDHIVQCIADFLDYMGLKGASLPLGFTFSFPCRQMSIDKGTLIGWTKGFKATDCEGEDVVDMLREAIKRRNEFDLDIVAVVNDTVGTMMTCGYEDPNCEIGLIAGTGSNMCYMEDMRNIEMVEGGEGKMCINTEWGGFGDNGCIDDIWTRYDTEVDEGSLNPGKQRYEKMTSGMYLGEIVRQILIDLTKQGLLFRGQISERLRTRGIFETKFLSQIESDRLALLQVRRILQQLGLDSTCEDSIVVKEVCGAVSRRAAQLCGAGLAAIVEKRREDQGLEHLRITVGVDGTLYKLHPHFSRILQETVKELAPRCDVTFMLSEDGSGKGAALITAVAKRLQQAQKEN
#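 Material – in-house recombinant HK5 (HKDC1) enzyme · Quantity – HKDC1 at 5 µg/mL · Buffer or medium – pH 8.0 Tris buffer with 10 mM MgCl2 · Reagent – glucose with 1 mM ATP · Dosing – single 20 µM dose · Times – reaction time 90 min, room temperature, protected from light · Technique – resorufin fluorescence at 613 nm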
# Diaphorase inh – inhibits diaphorase or chemically oxidizes, flagging diaphorase assay artifacts | diaphorase resazurin-to-resorufin fluorescence, NADH, 16 min; bacterial (C. kluyveri) enzyme, not human | inhibition, % at 20 µM | actives 0.69% (n = 190,000) | AID 1217;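 active = primary screen inhibition at 20 µM above a set limit, cut at about 50% in these data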;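 also: plate controls were DMSO with full reaction for no effect and wells lacking NADH for full effect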
#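 material = Clostridium kluyveri diaphorase enzyme | amount = 0.14 U/mL diaphorase, enzyme working solution | schedule = incubation 16 min, room temperature | detection = fluorescence of resorufin formed from resazurin, Ex 544/Em 590 nm | benchmarks = positive control minus NADH, DMSO neutral control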
# G6PDH CS – inhibits Leuconostoc G6PDH, flagging false hits in G6PDH-based assays; AID 1020; Purified L. mesenteroides G6PDH, diaphorase/resazurin coupled fluorescence, 45 min; actives 0.12% (n = 200,000); inhibition, % at 5 µM; in the data active = inhibition above about 50%
# Starred values were filed as active, the others as inactive; nt = no result shown.
SMILES,UBC9 SUMO inh,p97 ATPase inh,HKDC1 inh,Diaphorase inh,G6PDH CS
CCC(=O)NC(c1ccc(C)cc1)c1cc([N+](=O)[O-])c2cccnc2c1O (centres undefined),-9.8,-2.2,4.4,29.2,36.9
O=C(COC(=O)Cc1cccc(F)c1)NC(=O)NC1CCCCC1,nt,nt,-12.0,nt,nt
CCOc1ccc(CNc2ccc(N3CCCC3)cc2)cc1,-8.7,3.8,18.6,74.7*,-20.3
O=C1c2cccc3c(N4CCCCC4)ccc(c23)C(=O)N1c1ccc(O)cc1,31.6,-3.0,-5.0,15.4,6.0
O=c1/c(=C\c2cc([N+](=O)[O-])cc([N+](=O)[O-])c2O)sc2nc3ccccc3n12,25.7,6.7,33.1,50.1*,-3.4
COc1ccc(/C=N/NC(=O)c2nn(-c3ccc(Cl)cc3)c(=O)c3c(N)scc23)cc1,25.0,0.1,15.8,50.4*,12.3
CC(=O)C1=C(c2ccccc2)NC(=O)NC1c1ccc(O)c(O)c1 (centres undefined),17.5,-4.5,-6.1,53.9*,40.2
COc1ccc(/C=N/NC(=S)SC)cc1OC,16.4,4.6,-13.9,49.7,1.7
Cc1ccc(N)cc1O,nt,nt,18.2,nt,nt
Nc1[nH]n2c(=O)cc(-c3ccccc3)nc2c1N=Nc1ccc2c(c1)OCO2,17.8,0.8,nt,68.5*,24.2
Cc1c2ccccc2nc2c(F)c(NCCO)c(F)c(F)c12,26.3,9.5,6.2,53.1*,6.4
COc1ccc(-c2oc3ccc(-c4cc(OC)c(OC)c(OC)c4)cc3c2C#Cc2ccccn2)cc1,nt,nt,1.2,nt,nt
O=C1C=C(NCCN2CCOCC2)C(=O)c2cnccc21,84.2*,12.5,nt,23.2,60.2*
COc1ccc(CNC(=O)N2CCN(c3ccccc3OC)CC2)cc1,3.8,nt,-5.6,nt,nt
N#Cc1c(-c2cccc(Br)c2)cc(-c2ccco2)[nH]c1=O,79.3*,7.5,6.1,66.7*,5.6
N#Cc1c(SCC(=O)Nc2nc3ccccc3s2)sc2c(O)cc(=O)[nH]c12,nt,nt,27.7,nt,nt
O=C(OCC(=O)N1CCc2ccccc21)c1n[nH]c(=O)c2ccccc12,nt,nt,1.6,nt,nt
NC(=O)CC(NC(=O)Cc1cccc2ccccc12)c1ccc(NC2CCCCCC2)c([N+](=O)[O-])c1 (centres undefined),61.0*,nt,-7.5,nt,nt
O=C(O)c1cc(C(=O)O)cc(-c2ccc(/C=c3/sc4nc5ccccc5n4c3=O)o2)c1,15.3,3.7,23.9,97.6*,-0.9
CC[n+]1c(/C=C/N(C)c2ccccc2)oc2ccc(Cl)cc21,-1.9,-0.3,-18.8,24.8,0.7
O=C(O)c1ccccc1Nc1ccccc1,nt,nt,-0.7,nt,nt
COc1ccc(NC(=O)c2cc(C)nc3ccccc23)cc1S(=O)(=O)N1CCOCC1,nt,nt,-3.7,nt,nt
O=C(/C=C/c1ccc(O)c(O)c1)O[C@H](Cc1ccc(O)c(O)c1)C(=O)O,69.0*,nt,nt,nt,nt
Nc1n[nH]c(=S)n1/N=C1/C(=O)Nc2ccccc21,0.5,9.0,-6.0,78.9*,-2.9
CCOC(=O)c1ccc[n+](C(C)C(=O)c2ccc(-c3ccccc3)cc2)c1 (centres undefined),7.2,3.5,-4.6,-8.6,13.9
SMILES,UBC9 SUMO inh,p97 ATPase inh,HKDC1 inh,Diaphorase inh,G6PDH CS
Cc1ccc(NC(=S)N/N=C2\CC(C)(C)Oc3ccc(O)cc32)cc1,22.4,3.3,-11.7,13.8,0.2
CNCc1ccccc1Sc1ccc(O)c(O)c1,52.4,8.8,11.1,63.2*,50.5*
COc1ccccc1/C=C1/C(=O)N(c2ccccc2)N=C1C,13.9,nt,1.8,nt,nt
O=C(O)c1ccc(/C=N/NC(=O)c2cc(-c3ccc4c5c(cccc35)CC4)n[nH]2)cc1,37.9,3.3,13.4,68.1*,2.1
CCOC(=O)c1c2ccc(OCC(=O)N/N=C/c3ccc(C)cc3)cc2n2ccccc12,nt,-1.7,2.0,60.9*,48.4
CC1(C)N([O-])C2=C(c3ccccc3C2=O)[N+](=O)C1(C)C,-3.1,4.9,6.3,66.7*,3.4
Cc1ccc(NC(=O)Nc2nnc(-c3ccncc3)s2)cc1C,72.8*,7.7,10.6,nt,9.4
CCOc1cc(CNc2ccc(N3CCCC3)cc2)cc(Cl)c1OC,22.4,4.7,2.3,67.9*,10.4
C[C@@H]1O[C@@H](Oc2c(-c3cc(O)c(O)c(O)c3)oc3cc(O)cc(O)c3c2=O)[C@H](O)[C@H](O)[C@H]1O,17.0,8.3,0.9,70.9*,34.4
O=C(CN1CCN(S(=O)(=O)/C=C/c2ccccc2)CC1)NCC(F)(F)F,-6.8,nt,-7.8,nt,nt
